From article PMC2744100 (Journal of medicinal chemistry, 2009)
Where two headings read alike, the source gives them in different places.

Experiments:
[1] = biological target: T1, TCCYP51 (Trypanosoma cruzi, UniProt Q7Z1V1); test: Spectral titration of TCCYP51; assay type: binding; conditions: ligand-free maximum 417 nm
[2] = biological target: T1, TCCYP51; assay type: biochemical; conditions: reconstituted enzyme reaction
[3] = system: rat cardiomyocyte monolayers; test: Effect on cardiomyocyte monolayers in the growth inhibition assay; assay type: cell-based; conditions: concentrations higher than 10 μM
[4] = biological target: T1, TCCYP51; test: ESI-MS analysis of non-covalent interactions in TCCYP51; assay type: binding; conditions: ESI-mass spectrometry, 20-HCl 100 μM
[5] = system: TC epimastigotes; test: TC cellular sterol analysis; assay type: cell-based, Trypanosoma cruzi; conditions: 50 μM, TLC
[6] = system: TC trypomastigotes and amastigotes; test: Growth inhibition assay in TC cells; assay type: cell-based, Trypanosoma cruzi; conditions: for Effect on parasites in cardiomyocytes at 20 μM: 20 μM compound; for Antiparasitic effect in both human forms of TC: pre-treatment of trypomastigotes, 1–50 μM
Procedure, shortened: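 Trypomastigotes (10^6) pre-exposed 30 min to test compound in DMSO (1–50 μM) or DMSO alone. Then added in triplicate to rat cardiomyocyte monolayers, 10 parasites/cell, for 2 h. Unbound parasites were removed and cultures kept 72 h in DMEM + 10% FBS. T. cruzi per 200 cells and % infection were counted microscopically on Giemsa stain. Mean ± SD; Student t test versus DMSO.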

[7] = system: TC epimastigotes; conditions: 1 μM; cited from earlier work
[8] = system: TC cells; conditions: published values; cited from earlier work
[9] = biological target: T1, TCCYP51; conditions: read-out: Kd of enzyme/substrate complex formation; preferred substrate; cited from earlier work

T1 sequence (Q7Z1V1 whole entry): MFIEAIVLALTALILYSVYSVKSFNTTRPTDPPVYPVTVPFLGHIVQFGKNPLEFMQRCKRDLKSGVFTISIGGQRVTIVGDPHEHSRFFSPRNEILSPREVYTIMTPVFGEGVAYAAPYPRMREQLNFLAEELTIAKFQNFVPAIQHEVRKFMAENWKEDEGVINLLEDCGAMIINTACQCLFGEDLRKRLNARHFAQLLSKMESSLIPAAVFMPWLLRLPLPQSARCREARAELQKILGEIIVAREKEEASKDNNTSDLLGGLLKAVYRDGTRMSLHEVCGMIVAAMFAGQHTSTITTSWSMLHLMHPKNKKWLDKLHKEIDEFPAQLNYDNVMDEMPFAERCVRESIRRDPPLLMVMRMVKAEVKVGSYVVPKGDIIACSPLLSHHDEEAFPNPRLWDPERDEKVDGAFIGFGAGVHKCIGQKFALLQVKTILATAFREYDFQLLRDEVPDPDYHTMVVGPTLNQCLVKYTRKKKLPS

## O=C(Nc1ccncc1)C1c2ccccc2Oc2ccccc21 [Compound 7]
[1]
  Spectral Response in TCCYP51, Soret band maximum: 422 nm

## COc1ccc2c(c1)c(CC(=O)NCC(C)c1ccccc1)c(C)n2C(=O)c1ccc(Cl)cc1 (centres unmarked) [Compound 22]
[1]
  Spectral Response in TCCYP51, Soret band maximum: 419 nm
[2]
  Character of TCCYP51 inhibition (reversibility): functionally irreversible
[3]
  Effect on cardiomyocyte monolayers: release cardiomyocyte monolayers at higher concentrations

## COc1ccc2c(c1)c(CC(=O)NCCc1cccnc1)c(C)n2C(=O)c1ccc(Cl)cc1 [Compound 20]
[1]
  Spectral Response in TCCYP51, Soret band maximum: 422 nm
[4]
  Binding stoichiometry to TCCYP51: simultaneous binding of two inhibitor molecules to the enzyme
[5]
  Effect on TC cellular sterol composition: very similar effect on cellular sterol composition
[6]; 72 h
  Effect on parasites in cardiomyocytes at 20 μM: practically eliminated from cardiomyocytes
[6]; TC amastigotes in cardiomyocytes, 72 h
  ED50 (growth inhibition): < 1000 nM
[6]
  Antiparasitic effect in both human forms of TC: clear dose-dependent antiparasitic effect

## CCC(C(=O)Nc1ccncc1)c1ccccc1 (centres unmarked) [Compound 5, 2-phenyl-N-pyridin-4-ylbutanamide]
[1]
  Spectral Response in TCCYP51, Soret band maximum: 422 nm

## COc1ccc2c(c1)c(CC(=O)Nc1cccnc1)c(C)n2C(=O)c1ccc(Cl)cc1 [Compound 12]
[1]
  Spectral Response in TCCYP51, Soret band maximum: 422 nm

## COc1ccc2c(c1)c(CC(=O)NCc1ccccn1)c(C)n2C(=O)c1ccc(Cl)cc1 [Compound 13]
[1]
  Spectral Response in TCCYP51, Soret band maximum: 418 nm
[6]; 72 h
  Effect on parasites in cardiomyocytes at 20 μM: practically eliminated from cardiomyocytes
[6]
  Antiparasitic effect in both human forms of TC: clear dose-dependent antiparasitic effect

## COc1ccc2c(c1)c(CC(=O)NC(C)c1ccncc1)c(C)n2C(=O)c1ccc(Cl)cc1 (centres unmarked) [Compound 15]
[1]
  Spectral Response in TCCYP51, Soret band maximum: 422 nm

## O=C(NC(Cn1ccnc1)c1ccc(Cl)cc1Cl)c1ccc(-c2nnc(-c3ccccc3)o2)cc1 (centres unmarked) [SDZ-284629, N-(1-(2,4-dichlorophenyl)-2-(1H-imidazol-1-yl)ethyl)-4-(5-phenyl-1,3,4-oxadiazol-2-yl)benzamide]
[7]
  Effect on TC cellular sterol composition: the pathway practically stops at the stage of the C14-methylated sterol precursors

## COc1ccc2c(c1)c(CC(=O)NCc1ccc(C(F)(F)F)nc1)c(C)n2C(=O)c1ccc(Cl)cc1 [Compound 19]
[1]
  Spectral Response in TCCYP51, Soret band maximum: 420 nm

## COc1ccc2c(c1)c(CC(=O)NCc1ccc(Cl)nc1)c(C)n2C(=O)c1ccc(Cl)cc1 [Compound 18]
[1]
  Spectral Response in TCCYP51, Soret band maximum: 420 nm
[6]; 72 h
  Effect on parasites in cardiomyocytes at 20 μM: practically eliminated from cardiomyocytes
[6]
  Antiparasitic effect in both human forms of TC: clear dose-dependent antiparasitic effect

## COc1ccc2c(c1)c(CC(=O)Nc1ccccn1)c(C)n2C(=O)c1ccc(Cl)cc1 [Compound 16]
[1]
  Spectral Response in TCCYP51, Soret band maximum: 416 nm

## COc1ccc2c(c1)c(CC(=O)NCCc1cccc(Cl)c1)c(C)n2C(=O)c1ccc(Cl)cc1 [Compound 21]
[1]
  Spectral Response in TCCYP51, Soret band maximum: 419 nm
[2]
  Character of TCCYP51 inhibition (reversibility): functionally irreversible
[3]
  Effect on cardiomyocyte monolayers: release cardiomyocyte monolayers at higher concentrations

## CC1CCC(C(=O)NC(Cc2c[nH]c3ccccc23)C(=O)Nc2ccncc2)CC1 (centres unmarked) [Compound 9]
[1]
  Spectral Response in TCCYP51, Soret band maximum: 422 nm
[6]; 72 h
  Effect on parasites in cardiomyocytes at 20 μM: practically eliminated from cardiomyocytes
[6]
  Antiparasitic effect in both human forms of TC: clear dose-dependent antiparasitic effect

## O=C(Cn1ccnc1[N+](=O)[O-])NCc1ccccc1 [benznidazole]
[8]
  ED50 in TC cells: 25000 to 50000 nM

## C=C(CC[C@@H](C)[C@H]1CC[C@@]2(C)C3=C(CC[C@]12C)[C@@]1(C)CC[C@H](O)C(C)(C)[C@@H]1CC3)C(C)C [24-methylenedihydrolanosterol]
[9]
  Kd: ~1000 nM

## COc1ccc2c(c1)c(CC(=O)Nc1ncccn1)c(C)n2C(=O)c1ccc(Cl)cc1 [Compound 17]
[1]
  Spectral Response in TCCYP51, Soret band maximum: 417 nm

## COc1ccc2c(c1)c(CC(=O)NCc1ccncc1)c(C)n2C(=O)c1ccc(Cl)cc1 [Compound 14]
[1]
  Spectral Response in TCCYP51, Soret band maximum: 422 nm
